In ChEMBL document CHEMBL3045617, “Synthesis and antiviral activities of cyanoacrylate derivatives containing an alpha-aminophosphonate moiety” (J Agric Food Chem, 2008):
In brackets after ≈: the same amount, converted by molar mass.

Columns and labels:
[1] = tested on: Tobacco mosaic virus; experiment: Antiviral activity against Tobacco mosaic virus (TMV) pre-treated with 125 ug/mL compound for 30 min followed by inoculation on left side of Nicotiana tabacum leaves assessed as virus inactivation effect measured 3 to 4 days post viral infection; format: functional
How it was run: (§1)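 Purified TMV is mixed with an equal volume of compound solution for 30 min. The mixture is rub-inoculated on the left half of N. tabacum leaves, and a solvent–virus mixture on the right half serves as control. Local lesions are recorded 3-4 days after inoculation. Inhibition % = (control − treated average lesions)/control × 100. Three repetitions. EC50 is derived from tests at several concentrations.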

[2] = tested on: Tobacco mosaic virus; experiment: Antiviral activity against Tobacco mosaic virus (TMV) pre-treated with 500 ug/mL compound for 30 min followed by inoculation on left side of Nicotiana tabacum leaves assessed as virus inactivation effect measured 3 to 4 days post viral infection; format: functional; how it was run: as §1
[3] = tested on: Tobacco mosaic virus; experiment: Antiviral activity against Tobacco mosaic virus (TMV) pre-treated with 250 ug/mL compound for 30 min followed by inoculation on left side of Nicotiana tabacum leaves assessed as virus inactivation effect measured 3 to 4 days post viral infection; format: functional; how it was run: as §1
[4] = tested on: Tobacco mosaic virus; experiment: Antiviral activity against Tobacco mosaic virus (TMV) inoculated on 500 ug/mL compound smeared Nicotiana tabacum leaves assessed as protective effect against viral infection measured 3 to 4 days post viral infection; format: functional
How it was run: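 Half-leaf assay on same-age N. tabacum leaves. The compound solution is applied to the left half and solvent to the right half as control. After 12 h, leaves dusted with silicon carbide are brush-inoculated with purified TMV (6 × 10^-3 mg/mL) and then rinsed with water. Local lesions are counted 3-4 days later. Inhibition % = (control lesions − treated lesions)/control lesions × 100. Three repetitions.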

[5] = tested on: Tobacco mosaic virus; experiment: Antiviral activity against Tobacco mosaic virus (TMV) pre-treated with 30.7 ug/mL compound for 30 min followed by inoculation on left side of Nicotiana tabacum leaves assessed as virus inactivation effect measured 3 to 4 days post viral infection; format: functional; how it was run: as §1
[6] = tested on: Tobacco mosaic virus; experiment: Antiviral activity against Tobacco mosaic virus (TMV) inoculated on whole Nicotiana tabacum leaves followed by smearing with 500 ug/mL compound solution on left side of leaves assessed as viral infection curative effect measured 3 to 4 days post viral infection; format: functional
How it was run: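 Whole same-age N. tabacum leaves are brush-inoculated with purified TMV (6 × 10^-3 mg/mL), washed with water and dried. The compound solution is then applied to the left half and solvent to the right half as control. Local lesions are counted 3-4 days after inoculation. Inhibition % is calculated from average lesion counts, control versus treated. Three repetitions.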

[7] = tested on: Tobacco mosaic virus; experiment: Antiviral activity against Tobacco mosaic virus (TMV) pre-treated with 62.5 ug/mL compound for 30 min followed by inoculation on left side of Nicotiana tabacum leaves assessed as virus inactivation effect measured 3 to 4 days post viral infection; format: functional; how it was run: as §1
[8] = tested on: Tobacco mosaic virus; experiment: Antiviral activity against Tobacco mosaic virus (TMV) pre-treated with compound for 30 min followed by inoculation on left side of Nicotiana tabacum leaves assessed as virus inactivation effect measured 3 to 4 days post viral infection; format: functional, organism-based; how it was run: as §1

`CCOP(=O)(OCC)C(N/C(SC)=C(/C#N)C(N)=O)c1ccccc1F` (stereo not given) showed an Activity [1] of 46.2%, an Activity [2] of 70.7% and an Activity [3] of 49%. The Activity [4] was 42.8%, the Activity [5] was 26.9% and the Activity [6] was 25.4%. The Activity [7] was 35.8% and the EC50 [8] was 151 µg/mL (≈ 376 µM).
Compound `CCOP(=O)(OCC)C(N/C(SC)=C(/C#N)C(=O)NCc1ccccc1)c1ccccc1` (stereo not given) has an Activity [2] of 51.9%, an Activity [4] of 55.1% and an Activity [6] of 55%.
For `CCCOP(=O)(OCCC)C(N/C(SC)=C(/C#N)C(=O)NCc1ccccc1)c1ccccc1` (stereo not given), the Activity [2] was 50%, the Activity [4] was 42.4% and the Activity [6] was 53.8%.
For `CS/C(NC(c1ccccc1)P(=O)(OC(C)C)OC(C)C)=C(\C#N)C(=O)NCc1ccccc1` (stereo not given), the Activity [2] was 51.5%, the Activity [4] was 39% and the Activity [6] was 52.9%.
`CCCCOP(=O)(OCCCC)C(N/C(SC)=C(/C#N)C(=O)NCc1ccccc1)c1ccccc1` (stereo not given) was tested, and the Activity [2] was 11%, the Activity [4] was 45% and the Activity [6] was 28.4%.
With `CCOP(=O)(OCC)C(N/C(SC)=C(/C#N)C(=O)NCc1ccccc1)c1ccccc1F` (stereo not given) the Activity [1] was 48.9%, the Activity [2] was 73.4% and the Activity [3] was 58.9%. For the same compound, the Activity [4] was 47.7%, the Activity [5] was 29% and the Activity [6] was 49.9%. For the same compound, the Activity [7] was 41.2% and the EC50 [8] was 128 µg/mL (≈ 260 µM).
Compound `CCOP(=O)(OCC)C(N/C(SC)=C(/C#N)C(=O)OC)c1ccccc1` (stereo not given) has an Activity [2] of 64.1%, an Activity [4] of 29.6% and an Activity [6] of 56.7%.
`CCCOP(=O)(OCCC)C(N/C(SC)=C(/C#N)C(=O)OC)c1ccccc1` (stereo not given) showed an Activity [2] of 47.1%, an Activity [4] of 44.4% and an Activity [6] of 37.7%.
`COC(=O)/C(C#N)=C(\NC(c1ccccc1)P(=O)(OC(C)C)OC(C)C)SC` (stereo not given) was tested, and the Activity [2] was 45.7%, the Activity [4] was 40.8% and the Activity [6] was 43.3%.
`CCCCOP(=O)(OCCCC)C(N/C(SC)=C(/C#N)C(=O)OC)c1ccccc1` (stereo not given) showed an Activity [1] of 66.9%, an Activity [2] of 92.8% and an Activity [3] of 70.2%. The Activity [4] was 55.9%, the Activity [5] was 37.6% and the Activity [6] was 60.2%. The Activity [7] was 53.7% and the EC50 [8] was 55.5 µg/mL (≈ 122 µM).
With `CCOP(=O)(OCC)C(N/C(SC)=C(/C#N)C(=O)OC)c1ccccc1F` (stereo not given) the Activity [1] was 60.6%, the Activity [2] was 92.1% and the Activity [3] was 69.7%. The Activity [4] was 44%, the Activity [5] was 40.8% and the Activity [6] was 58.4%. The Activity [7] was 52.5% and the EC50 [8] was 55.3 µg/mL (≈ 133 µM).
With `CCCOP(=O)(OCCC)C(N/C(SC)=C(/C#N)C(=O)OCC)c1ccccc1` (stereo not given) the Activity [1] was 47.9%, the Activity [2] was 71% and the Activity [3] was 50.1%. For the same compound, the Activity [4] was 41.6%, the Activity [5] was 20.9% and the Activity [6] was 50.5%. The Activity [7] was 33.1% and the EC50 [8] was 159 µg/mL (≈ 361 µM).
`CCOC(=O)/C(C#N)=C(\NC(c1ccccc1)P(=O)(OC(C)C)OC(C)C)SC` (stereo not given) was tested, and the Activity [2] was 37.8%, the Activity [4] was 37.6% and the Activity [6] was 42.8%.
In the case of `CCCCOP(=O)(OCCCC)C(N/C(SC)=C(/C#N)C(=O)OCC)c1ccccc1` (stereo not given), the Activity [1] is reported as 51.6%, the Activity [2] is reported as 84% and the Activity [3] is reported as 65.7%. It also gave an Activity [4] of 56.5%, an Activity [5] of 42.6% and an Activity [6] of 55.8%. For the same compound, the Activity [7] was 48.5% and the EC50 [8] was 62.6 µg/mL (≈ 134 µM).
`CCOC(=O)/C(C#N)=C(\NC(c1ccccc1F)P(=O)(OCC)OCC)SC` (stereo not given) showed an Activity [1] of 50.1%, an Activity [2] of 74.1% and an Activity [3] of 64.1%. The Activity [4] was 48.3%, the Activity [5] was 30.7% and the Activity [6] was 50.7%. It also gave an Activity [7] of 39.1% and an EC50 [8] of 118 µg/mL (≈ 275 µM).
With `CCOCCOC(=O)/C(C#N)=C(\NC(c1ccccc1)P(=O)(OCC)OCC)SC` (stereo not given) the Activity [2] was 46.8%, the Activity [4] was 41.2% and the Activity [6] was 55.2%.
With `CCCOP(=O)(OCCC)C(N/C(SC)=C(/C#N)C(=O)OCCOCC)c1ccccc1` (stereo not given) the Activity [2] was 51.5%, the Activity [4] was 43.1% and the Activity [6] was 43.2%.
With `CCOCCOC(=O)/C(C#N)=C(\NC(c1ccccc1)P(=O)(OC(C)C)OC(C)C)SC` (stereo not given) the Activity [2] was 55.9%, the Activity [4] was 38.4% and the Activity [6] was 35.1%.
For `CCCCOP(=O)(OCCCC)C(N/C(SC)=C(/C#N)C(=O)OCCOCC)c1ccccc1` (stereo not given), the Activity [1] was 53.8%, the Activity [2] was 80.6% and the Activity [3] was 62%. For the same compound, the Activity [4] was 44.4%, the Activity [5] was 27.8% and the Activity [6] was 51.8%. It also gave an Activity [7] of 42.8% and an EC50 [8] of 87.9 µg/mL (≈ 171 µM).
For `CCOCCOC(=O)/C(C#N)=C(\NC(c1ccccc1F)P(=O)(OCC)OCC)SC` (stereo not given), the Activity [1] was 44.2%, the Activity [2] was 70% and the Activity [3] was 48.8%. It also gave an Activity [4] of 48.3%, an Activity [5] of 20.8% and an Activity [6] of 52.7%. For the same compound, the Activity [7] was 34.4% and the EC50 [8] was 167 µg/mL (≈ 353 µM).
In the case of `CCOP(=O)(OCC)C(N/C(SC)=C(/C#N)C(N)=O)c1ccccc1` (stereo not given), the Activity [2] is reported as 60.8%, the Activity [4] is reported as 55.6% and the Activity [6] is reported as 54.4%.
Compound `CCCOP(=O)(OCCC)C(N/C(SC)=C(/C#N)C(N)=O)c1ccccc1` (stereo not given) has an Activity [2] of 63%, an Activity [4] of 45.8% and an Activity [6] of 53.9%.
Compound `CS/C(NC(c1ccccc1)P(=O)(OC(C)C)OC(C)C)=C(\C#N)C(N)=O` (stereo not given) has an Activity [2] of 5.7%, an Activity [4] of 54.4% and an Activity [6] of 28.8%.
Work on `CCCCOP(=O)(OCCCC)C(N/C(SC)=C(/C#N)C(N)=O)c1ccccc1` (stereo not given) yielded an Activity [2] of 9.6%, an Activity [4] of 40.2% and an Activity [6] of 25.4%.
With `CNCC(=O)N[C@@H](CO)C(=O)N[C@H]1[C@H](O)[C@@H](O)[C@H](n2ccc(N)nc2=O)O[C@@H]1C(N)=O` [NINGNANMYCIN] the Activity [1] was 70%, the Activity [2] was 99.5% and the Activity [3] was 80%. For the same compound, the Activity [4] was 59.9%, the Activity [5] was 42.1% and the Activity [6] was 55.8%. The Activity [7] was 60.1% and the EC50 [8] was 50.9 µg/mL (≈ 115 µM).
